High-throughput results deposited in PubChem BioAssay by Johns Hopkins Ion Channel Center.
In the library only some 3.8% were active in any assay of this set; here they are far more common.
KCNQ1 act = potentiates or activates the human KCNQ1 potassium channel; P51787; B-score at 10 µM; CHO-K1 KCNQ1, thallium flux FluxOR fluorescence; stronger effect = higher value; 0.35% of 310,000 active;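 active = fluorescence ratio B-score, a plate-corrected score, at least three library SD, with initial intensity B-score within 5 SD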
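System: Stable KCNQ1 CHO-K1 line | Incubation: 90 min dye loading and 20 min compound exposure, both at room temperature | Measure: Ratio B score | Medium: Assay buffer for compound exposure, DMSO matched across wells | Compound dosing: Single-concentration screen | Probe or stimulus: K+/Tl+ depolarizing stimulus | Measured by: Kinetic FluxOR fluorescence, 10 s baseline plus 110 s post-stimulus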
Kir21 block = inhibitors of mouse Kir2.1 inward-rectifier potassium channel; P35561; HEK293-Kir2.1, FluxOR thallium flux fluorescence; stronger effect = lower value; B-score at 10 µM; 0.85% of 310,000 active; AID 1672;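 active = fluorescence ratio B-score at or below minus 3 SD of library scores, with starting-brightness B-score within 2 SD, cut at about -4.2 in these data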;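 note: channel flux triggered by added potassium and thallium sulfate stimulus; B-score of peak minus minimum fluorescence over baseline after thallium stimulus; more negative B-score means stronger Kir2.1 block with less thallium influx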
KCNK3 block = human KCNK3 channel inhibition, primary screen; O14649; CHO-KCNK3 thallium flux, FluxOR fluorescence; stronger effect = lower value; B-score at 10 µM; 0.84% of 340,000 active;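 active = B-score under library mean minus 4 SD, starting fluorescence ratio at most library mean plus 5 SD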;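 note: more negative B-score means stronger inhibition of thallium flux through KCNK3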
Target sequence (O14649 whole entry, looked up): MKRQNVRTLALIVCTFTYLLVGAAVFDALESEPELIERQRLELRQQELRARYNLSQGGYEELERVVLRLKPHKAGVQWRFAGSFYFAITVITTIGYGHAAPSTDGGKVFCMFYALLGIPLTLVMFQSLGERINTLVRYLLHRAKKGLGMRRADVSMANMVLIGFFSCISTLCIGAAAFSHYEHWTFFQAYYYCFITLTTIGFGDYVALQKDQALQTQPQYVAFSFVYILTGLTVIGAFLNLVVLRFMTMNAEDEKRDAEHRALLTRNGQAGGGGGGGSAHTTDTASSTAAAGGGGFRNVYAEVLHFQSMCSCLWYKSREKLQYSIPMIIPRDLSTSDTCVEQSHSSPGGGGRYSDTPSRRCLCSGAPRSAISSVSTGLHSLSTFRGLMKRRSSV
KCNK9 block = inhibitors of human KCNK9 two-pore domain potassium channel | Q9NPC2 | HEK293 KCNK9, FluxOR thallium flux fluorescence; stronger effect = lower value | B-score at 10 µM | 1.2% of 310,000 active;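 active = ratio B-score over 3 SD below the library mean, with starting fluorescence within 5 SD of its mean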;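 note: negative B-score means less thallium flux so channel inhibition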
Target sequence (Q9NPC2 whole entry, looked up, the tested form may be a part): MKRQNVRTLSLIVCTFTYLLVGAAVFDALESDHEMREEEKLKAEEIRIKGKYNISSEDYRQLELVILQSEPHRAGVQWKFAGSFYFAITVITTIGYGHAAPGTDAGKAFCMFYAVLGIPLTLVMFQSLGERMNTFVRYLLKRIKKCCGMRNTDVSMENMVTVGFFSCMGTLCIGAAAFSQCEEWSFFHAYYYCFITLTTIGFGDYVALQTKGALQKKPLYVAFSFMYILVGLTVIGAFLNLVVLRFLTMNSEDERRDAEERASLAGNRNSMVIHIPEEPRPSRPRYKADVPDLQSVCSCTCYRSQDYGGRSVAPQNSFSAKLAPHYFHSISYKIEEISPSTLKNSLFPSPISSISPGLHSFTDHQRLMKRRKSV
hERG protect = shields human hERG channel from block by proarrhythmic agents. Q12809. CHO-hERG, FluxOR thallium flux, dofetilide IC70 present. activation (rescue from dofetilide block), less the hit threshold, % at 10 µM. 0.51% of 310,000 active;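 active = activation above the mean of controls blocked by dofetilide plus 5 SD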;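 note: thallium influx through hERG after potassium depolarization seen as dye fluorescence rise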
KCNQ1 inh = human KCNQ1 channel inhibition; P51787; CHO-K1 KCNQ1, FluxOR thallium flux fluorescence; stronger effect = higher value; B-score at 10 µM; 1.3% of 310,000 active;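 active = compounds whose thallium flux B-score, printed positive for inhibition, exceeds three library SD while starting fluorescence stays within three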;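 note: channel opened by potassium depolarization with thallium stimulus after 20 min compound exposure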
Each line names hits and unclear results; the compound was inactive in the other large screens.

O=C1c2ccccc2NC(c2ccccc2O)N1O (stereo not given)	KCNQ1 act 8
CCCCSc1nnc(CCNC(=O)OC(C)(C)C)o1	none
Cc1ccc(S(=O)(=O)N2CCSC2C(=O)O)cc1 (stereo not given)	none
Cc1ccc(C(=O)Nc2ncnc3sc4c(c23)CCCCC4)cc1	none
COc1ccc(/C=N/NC(=O)c2cc(C34CC5CC(CC(C5)C3)C4)[nH]n2)cc1O	KCNQ1 inh 6
CCOC(=O)c1ccc(S(=O)(=O)N2CCN(C(=O)c3ccccn3)CC2)cc1	none (no result: KCNQ1 act, Kir21 block, KCNK9 block, hERG protect, KCNQ1 inh)
CSc1nnc(NC(=O)c2ccc(S(=O)(=O)N3CCOCC3)cc2)s1	none
CCOC(=O)Cn1c(=S)[nH]c2c(oc3ccc(Cl)cc32)c1=O	KCNQ1 act 12
CCCc1c(C)nc(N2CCN(c3cccc(OC)c3)CC2)[nH]c1=O	hERG protect 5.9
CCOC(=O)c1cc2c(=O)n3ccccc3nc2n(Cc2ccco2)c1=NC(=O)c1cccnc1	KCNQ1 inh 7
CC1(C)Cc2c(C#N)c(NC3CCCCC3)nc(-c3ccco3)c2CO1	KCNQ1 inh 6
CCOC(=O)N1CCC(NC(=O)CSc2cc(=O)n(CC)c3ccccc23)CC1	KCNK9 block -7.1
O=C1c2ccccc2C(=O)N1C(CO)C(O)c1ccc([N+](=O)[O-])cc1 (stereo not given)	none
CCCC(=O)NCCc1nc2cc([N+](=O)[O-])ccc2n1C	none
Cc1cccc(CN2CCCC(C(=O)c3ccc4c5c(cccc35)CC4)C2)n1 (stereo not given)	Kir21 block -4.2
[O-][n+]1c2cc(C(F)(F)F)ccc2c2n1CCN=C2c1ccc(Cl)cc1	none
O=[N+]([O-])c1ccc(SCc2ccncc2)nc1	none
COc1ccc(C)cc1S(=O)(=O)n1cnc2ccccc21	none
C=CCn1c(SCC(=O)c2ccc(OC)cc2)nnc1-c1ccc2c(c1)OCO2	none
COc1ccc(OCC(O)Cn2c(=N)n(Cc3ccccc3)c3ccccc32)cc1 (stereo not given)	Kir21 block -7.33
CC(=O)N[C@H]1[C@H](OC2CCCCC2)O[C@H](COC(C)=O)[C@@H](OC(C)=O)[C@@H]1OC(C)=O	KCNQ1 act 8
CC(Sc1nnc(-c2ccco2)n1C)C(=O)Nc1nccs1 (stereo not given)	none
CCn1c(=O)c2cc(C(=O)N(C)CC(OC)OC)sc2c2ccccc21	none
CCN(CC)c1ccc(/C=C/c2nc3ccccc3s2)cc1	KCNQ1 inh 8 (no result: KCNK3 block)
COC(=O)c1cc(CNC(=O)CCCSc2ccccc2)ccc1OC	none
CC(C)CN(C(=O)CN1C(=O)C2CCCCC2C1=O)c1c(N)n(Cc2ccccc2)c(=O)[nH]c1=O (stereo not given)	none
Oc1c(Br)cc(Cl)cc1C=Nc1ccccc1Br	KCNQ1 act 8, hERG protect 10.7
Cc1ccc(-c2n[nH]c3c2CCC3)cc1	none
C1=CC2=NC34CCCCC3CC3=C(CCCC3)N4C2=CC1=NC1CCCCC1 (stereo not given)	KCNQ1 inh 7
CCn1c(C)cc2c(c1=O)C(c1ccccc1)C(C(=O)OC)=C(N)O2 (stereo not given)	none
CCn1c(-c2cc(-c3ccc(OC(C)C)cc3)nc3ccccc23)n[nH]c1=S	KCNQ1 inh 6
CCN(C(=O)c1cnc(NC(C)C)cc1C(F)(F)F)c1ccc(Cl)cc1Cl	none
Cc1ccc(/C=C/C(=O)N2CCc3ccccc3C2)cc1	none
CN(C)C(C)(C)C#CCCCCC#CC(C)(C)N(C)C	none (no result: KCNQ1 act, Kir21 block, KCNK9 block, hERG protect, KCNQ1 inh)
Cc1cc(C[n+]2ncsc2N)c2ncccc2c1	none
CCn1cc(C(=O)NCC(OC)OC)c(=O)c2cc(S(=O)(=O)N3CCC(C)CC3)ccc21	KCNQ1 inh 6
N#C/C(=C(/O)c1ccc(-c2cccc([N+](=O)[O-])c2)o1)c1nc2ccccc2s1	KCNQ1 inh 7
CCn1nc(C(=O)N[C@@H](CCSC)c2nc3ccccc3[nH]2)c2ccccc2c1=O	none
Cc1ccsc1C(=O)Nc1n[nH]c(C(F)(F)F)n1	none
Cc1ccc(NC(=O)C2CCN(S(=O)(=O)c3cc([N+](=O)[O-])ccc3Cl)CC2)nc1	none (no result: KCNQ1 act, Kir21 block, KCNK9 block, hERG protect, KCNQ1 inh)
COc1ccc(C=O)cc1CSc1nnc(COc2cccc3cccnc23)o1	Kir21 block -4.9
O=C([O-])c1ccccc1-[n+]1c(-c2ccccc2)cc(-c2ccccc2)cc1-c1ccccc1	Kir21 block -4.58
CS(=O)(=O)c1ccc(C(=O)OCc2nnc(-c3ccc(Cl)cc3)o2)cc1[N+](=O)[O-]	KCNQ1 act 12
O=C(Nc1ccccc1O)C(c1ccccc1)c1ccccc1	KCNQ1 inh 6
O=C(CSc1nnc(COc2ccc(F)cc2)o1)N1c2ccccc2CCc2ccccc21	KCNK9 block -13
CN1CCCN(C(=O)c2cc(-c3ccc(Cl)c(Cl)c3Cl)nc3ccccc23)CC1	Kir21 block -4.8
CCNC(=O)COC(=O)c1cc(S(=O)(=O)N2CCCc3ccccc32)ccc1Cl	Kir21 block -4.4
O=c1[nH]c(NCCO)nc2c1C1(CCCC1)Cc1ccccc1-2	none
CN(C)CCNC(=O)c1cc2sc3ccccc3c2s1	Kir21 block -4.2
Cc1cc(Cl)c(OCCOCCN2CCCCC2)c(Br)c1	none
CC1([N+](=O)[O-])COC(C=Cc2ccccc2)OC1 (stereo not given)	none (no result: KCNQ1 act, Kir21 block, KCNK9 block, hERG protect, KCNQ1 inh)
Cc1ccccc1-n1nc(C(=O)c2cccs2)cc(-c2nc3ccccc3[nH]2)c1=N	KCNQ1 inh 6
Cc1nn(-c2ccccc2)c(=O)c2ccccc12	none
CCCN(CC1CC1)C(=S)Nc1ccccc1F	hERG protect 11.1
O=C(Nc1ccc(S(=O)(=O)N2CCCCC2)cc1)c1ccc(CN2CCc3ccccc3C2)cc1	KCNQ1 inh 6
Cc1ccc(C(=O)Nc2nc(-c3ccco3)c(-c3ccco3)s2)o1	KCNK3 block -10.8 (no result: KCNQ1 act, Kir21 block, KCNK9 block, hERG protect, KCNQ1 inh)
Cc1ccc(CNCCC2=CCCCC2)cc1	Kir21 block -6.9
O=C(O)/C=C/c1cn(-c2ccccc2)nc1-c1ccc(-c2ccc([N+](=O)[O-])cc2)o1	hERG protect 10.8
CC(C)NC(=O)CN(C(=O)CCC(=O)Nc1nccs1)c1ccc(C(C)C)cc1	none
COc1ccc(N2CCN(C(=O)c3sc4ncn(CC(=O)N5CCCCC5C)c(=O)c4c3C)CC2)cc1 (stereo not given)	none
CN=C(Nc1ccc(C(=O)OC)s1)c1ccccc1	none
COc1cc(NC(=O)c2ccccc2F)c(OC)cc1NC(=O)CN1CCOCC1	hERG protect 4.7
Cc1cc(S(=O)(=O)NC(C)C)ccc1OCC(=O)NCc1ccccc1	none
S=c1nc(-c2ccc(Br)cc2)[nH]c2ccccc12	KCNQ1 act 111, hERG protect 32
